Measurements reported in ChEMBL document CHEMBL4219120, “Synthesis and SAR study of new hydroxy and chloro-substituted 2,4-diphenyl 5H-chromeno[4,3-b]pyridines as selective topoisomerase IIα-targeting anticancer agents” (Bioorg Med Chem, 2018).
Structures can show the parent of a compound that is named as a salt. The source made the active and inactive calls. The rule behind the calls is not given here.

Tests used:
HCT-15 = assay: Antiproliferative activity against human HCT15 cells after 72 hrs by CCK-8 assay; format: functional, cell-based; details: HCT-15, 72 h
Procedure, shortened: (§1)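 Cells seeded at 2-4 x 10^4 per well and grown overnight in medium with 10% FBS (37 °C, 5% CO2). After 4 h FBS starvation, medium was replaced with medium containing graded compound concentrations for 72 h. CCK-8 was added for 4 h more, then absorbance read at 450 nm. IC50 came from a four-parameter logistic fit. Mean ± S.D. of three experiments, each in triplicate.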

HeLa = assay: Antiproliferative activity against human HeLa cells after 72 hrs by CCK-8 assay; format: functional, cell-based; procedure, shortened: as §1
[1] = biological target: DNA topoisomerase 2-alpha (Homo sapiens) (UniProt P11388); assay: Inhibition of recombinant human topoisomerase 2alpha assessed as decrease in relaxation of supercoiled pBR322 DNA at 100 uM after 30 mins by agarose gel electrophoresis relative to control
Procedure, shortened: (§2)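 Recombinant human topo IIα (1 unit) with 100 ng supercoiled pBR322 in 10 mM Tris-HCl pH 7.9, 50 mM NaCl, 50 mM KCl, 5 mM MgCl2, 1 mM EDTA, 1 mM ATP, 15 µg/mL BSA, 30 min at 37 °C. Quenched with 7 mM EDTA. 0.8% agarose/TAE gel, 50 V, 1 h; EtBr stain; UV densitometry. Compounds came from 20 mM DMSO stocks. 20 µM was tested only when inhibition at 100 µM exceeded 30%. Etoposide was the positive control.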

[2] = biological target: DNA topoisomerase 2-alpha (Homo sapiens) (UniProt P11388); assay: Inhibition of recombinant human topoisomerase 2alpha assessed as decrease in relaxation of supercoiled pBR322 DNA at 20 uM after 30 mins by agarose gel electrophoresis relative to control; procedure, shortened: as §2
[3] = biological target: T1, DNA topoisomerase 1 (Homo sapiens) (UniProt P11387); assay: Inhibition of recombinant human topoisomerase 1 assessed as decrease in relaxation of supercoiled pBR322 DNA at 100 uM after 30 mins by agarose gel electrophoresis relative to control
T1 sequence (whole entry): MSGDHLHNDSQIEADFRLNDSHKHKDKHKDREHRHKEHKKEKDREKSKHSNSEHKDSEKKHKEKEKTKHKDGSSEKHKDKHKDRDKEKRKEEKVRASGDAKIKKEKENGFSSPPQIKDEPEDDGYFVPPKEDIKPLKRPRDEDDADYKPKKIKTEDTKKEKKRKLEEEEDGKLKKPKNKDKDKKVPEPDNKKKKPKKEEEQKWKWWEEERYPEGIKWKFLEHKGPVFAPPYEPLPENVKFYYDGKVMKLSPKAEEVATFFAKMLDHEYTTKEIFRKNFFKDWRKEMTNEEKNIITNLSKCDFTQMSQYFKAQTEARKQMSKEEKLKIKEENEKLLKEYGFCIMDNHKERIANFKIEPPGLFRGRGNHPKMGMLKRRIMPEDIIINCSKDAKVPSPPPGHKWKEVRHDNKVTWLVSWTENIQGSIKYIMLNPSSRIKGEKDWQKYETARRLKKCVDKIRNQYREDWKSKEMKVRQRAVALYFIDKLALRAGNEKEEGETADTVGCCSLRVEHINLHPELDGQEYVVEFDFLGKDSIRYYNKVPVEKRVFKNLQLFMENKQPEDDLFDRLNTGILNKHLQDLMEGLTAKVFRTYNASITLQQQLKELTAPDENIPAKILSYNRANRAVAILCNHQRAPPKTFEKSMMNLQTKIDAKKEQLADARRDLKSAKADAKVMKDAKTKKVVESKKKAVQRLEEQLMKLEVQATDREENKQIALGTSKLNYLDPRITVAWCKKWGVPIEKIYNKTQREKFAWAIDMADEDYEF
Procedure, shortened: (§3)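 Supercoiled pBR322 (100 ng) with 1 unit recombinant human topo I in 10 mM Tris-HCl pH 7.9, 150 mM NaCl, 0.1% BSA, 0.1 mM spermidine, 5% glycerol, 30 min at 37 °C. Stopped with SDS/dye stop solution. Run on 0.8% agarose in TAE, 50 V, 1 h; EtBr-stained; bands quantitated under UV. Compounds came from 20 mM DMSO stocks. 20 µM was tested only when inhibition at 100 µM exceeded 30%. Camptothecin was the positive control.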

T47D = assay: Antiproliferative activity against human T47D cells after 72 hrs by CCK-8 assay; format: functional, cell-based; procedure, shortened: as §1
[4] = biological target: DNA topoisomerase 2-alpha (Homo sapiens) (UniProt P11388); assay: Inhibition of recombinant human topoisomerase 2alpha assessed as decrease in relaxation of supercoiled pBR322 DNA at 100 uM after 30 mins by agarose gel electrophoresis relative to etoposide
[5] = biological target: DNA topoisomerase 2-alpha (Homo sapiens) (UniProt P11388); assay: Inhibition of recombinant human topoisomerase 2alpha assessed as decrease in relaxation of supercoiled pBR322 DNA at 20 uM after 30 mins by agarose gel electrophoresis relative to etoposide
[6] = biological target: T1, DNA topoisomerase 1 (Homo sapiens); assay: Inhibition of recombinant human topoisomerase 1 assessed as decrease in relaxation of supercoiled pBR322 DNA at 100 uM after 30 mins by agarose gel electrophoresis relative to camptothecin
[7] = biological target: T1, DNA topoisomerase 1 (Homo sapiens); assay: Inhibition of recombinant human topoisomerase 1 assessed as decrease in relaxation of supercoiled pBR322 DNA at 20 uM after 30 mins by agarose gel electrophoresis relative to camptothecin
[8] = biological target: T1, DNA topoisomerase 1 (Homo sapiens); assay: Inhibition of recombinant human topoisomerase 1 assessed as decrease in relaxation of supercoiled pBR322 DNA at 20 uM after 30 mins by agarose gel electrophoresis relative to control; procedure, shortened: as §3

DNA topoisomerase 2-alpha (Homo sapiens), sequence (P11388 whole entry): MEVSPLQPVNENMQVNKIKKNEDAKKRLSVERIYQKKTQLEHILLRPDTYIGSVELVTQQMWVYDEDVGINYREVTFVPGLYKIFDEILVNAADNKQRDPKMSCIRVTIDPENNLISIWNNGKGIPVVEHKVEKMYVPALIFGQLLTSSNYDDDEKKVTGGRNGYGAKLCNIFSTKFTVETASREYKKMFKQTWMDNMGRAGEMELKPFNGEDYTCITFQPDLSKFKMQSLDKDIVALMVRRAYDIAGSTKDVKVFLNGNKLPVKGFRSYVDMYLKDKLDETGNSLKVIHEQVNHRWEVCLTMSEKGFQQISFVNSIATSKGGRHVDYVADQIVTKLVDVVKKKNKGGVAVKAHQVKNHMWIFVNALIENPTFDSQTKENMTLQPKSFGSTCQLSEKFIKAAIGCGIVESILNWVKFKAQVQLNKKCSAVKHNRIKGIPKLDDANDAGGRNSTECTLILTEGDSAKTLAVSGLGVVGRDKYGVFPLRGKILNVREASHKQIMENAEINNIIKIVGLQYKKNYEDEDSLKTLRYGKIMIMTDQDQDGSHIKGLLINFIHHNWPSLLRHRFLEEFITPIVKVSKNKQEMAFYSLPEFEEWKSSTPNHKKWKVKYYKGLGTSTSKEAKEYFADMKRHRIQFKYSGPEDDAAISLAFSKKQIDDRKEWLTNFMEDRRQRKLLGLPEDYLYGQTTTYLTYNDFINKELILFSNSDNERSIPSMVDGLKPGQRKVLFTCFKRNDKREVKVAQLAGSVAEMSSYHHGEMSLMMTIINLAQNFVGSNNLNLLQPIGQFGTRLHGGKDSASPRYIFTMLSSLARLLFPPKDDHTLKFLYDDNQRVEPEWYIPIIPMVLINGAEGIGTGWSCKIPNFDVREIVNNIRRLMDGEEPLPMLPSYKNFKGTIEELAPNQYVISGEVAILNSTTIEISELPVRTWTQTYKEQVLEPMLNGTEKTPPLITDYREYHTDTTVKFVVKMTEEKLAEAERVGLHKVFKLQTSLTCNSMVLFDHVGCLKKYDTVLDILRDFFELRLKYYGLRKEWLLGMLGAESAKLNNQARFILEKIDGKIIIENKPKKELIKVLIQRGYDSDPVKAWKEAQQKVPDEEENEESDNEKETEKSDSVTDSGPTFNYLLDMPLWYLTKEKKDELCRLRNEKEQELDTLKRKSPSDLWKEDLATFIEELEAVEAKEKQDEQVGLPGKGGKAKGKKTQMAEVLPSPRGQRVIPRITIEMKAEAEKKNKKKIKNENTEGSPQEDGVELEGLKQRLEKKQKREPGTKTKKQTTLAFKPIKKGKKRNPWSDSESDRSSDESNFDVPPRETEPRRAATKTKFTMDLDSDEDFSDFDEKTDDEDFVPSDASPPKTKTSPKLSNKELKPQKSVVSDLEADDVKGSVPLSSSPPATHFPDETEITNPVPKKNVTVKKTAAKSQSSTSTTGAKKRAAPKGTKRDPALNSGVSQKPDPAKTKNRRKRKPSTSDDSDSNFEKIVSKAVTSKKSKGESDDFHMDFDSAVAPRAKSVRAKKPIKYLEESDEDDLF

Row | SMILES | IC50 (HCT-15) | IC50 (HeLa) | inhibition [1] | inhibition [2] | inhibition [3] | IC50 (T47D) | fold change (FC) [4] | fold change (FC) [5] | fold change (FC) [6] | fold change (FC) [7] | inhibition [8]
1 | COc1cccc2c1C(=O)c1c(O)c3c(c(O)c1C2=O)C[C@@](O)(C(=O)CO)C[C@@H]3O[C@H]1C[C@H](N)[C@H](O)[C@H](C)O1 [DOXORUBICIN HYDROCHLORIDE] | 730 nM | 1700 nM | – | – | – | – | – | – | – | – | –
2 | Oc1cccc(-c2cc(-c3cccc(Cl)c3)c3c(n2)-c2ccccc2OC3)c1 | 1230 nM | 820 nM | 63.6% | inactive | 12% | 860 nM | – | – | – | – | –
3 | Oc1ccccc1-c1cc(-c2cccc(Cl)c2)nc2c1oc1ccccc12 | – | – | – | – | – | – | 0.97 | 0.91 | 1.01 | 0.38 | –
4 | Oc1ccc(-c2cc(-c3cccc(Cl)c3)nc3c2COc2ccccc2-3)cc1 | 1770 nM | 890 nM | 95.9% | 57.3% | inactive | 880 nM | 1.44 | 1.61 | inactive | – | –
5 | Oc1cccc(-c2cc(-c3ccccc3Cl)nc3c2COc2ccccc2-3)c1 | 870 nM | 2500 nM | 90.8% | 57.3% | 79.1% | 700 nM | 1.37 | 1.61 | 0.99 | 0.05 | 1.7%
6 | Oc1ccccc1-c1cc(-c2ccccc2Cl)c2c(n1)-c1ccccc1OC2 | > 50000 nM | > 50000 nM | 78.1% | 45.5% | inactive | 1660 nM | – | – | – | – | –
7 | Oc1ccccc1-c1cc(-c2ccc(Cl)cc2)nc2c1COc1ccccc1-2 | 1660 nM | > 50000 nM | 88.9% | 56.6% | 7.6% | > 50000 nM | 1.34 | 1.59 | 0.1 | – | –
8 | Oc1ccc(-c2cc(-c3ccc(Cl)cc3)nc3c2oc2ccccc23)cc1 | – | – | – | – | – | – | 1.15 | 1.75 | 1.62 | 1.4 | –
9 | Oc1ccc(-c2cc(-c3ccccc3Cl)c3c(n2)-c2ccccc2OC3)cc1 | 4720 nM | 680 nM | 63.5% | 48.1% | 56.1% | 940 nM | – | – | – | – | inactive
10 | Oc1ccccc1-c1cc(-c2ccc(Cl)cc2)nc2c1oc1ccccc12 | – | – | – | – | – | – | 0.99 | 0.63 | 1.39 | 0.93 | –
11 | Oc1cccc(-c2cc(-c3cccc(Cl)c3)nc3c2oc2ccccc23)c1 | – | – | – | – | – | – | 0.98 | 0.65 | 1.12 | 2.02 | –
12 | Oc1cccc(-c2cc(-c3ccc(Cl)cc3)nc3c2oc2ccccc23)c1 | – | – | – | – | – | – | 1.01 | 0.27 | 1.32 | 2.09 | –
13 | Oc1ccccc1-c1cc(-c2ccc(Cl)cc2)c2c(n1)-c1ccccc1OC2 | > 50000 nM | > 50000 nM | 34.7% | inactive | 20.1% | > 50000 nM | – | – | – | – | –
14 | Oc1cccc(-c2cc(-c3ccccc3Cl)nc3c2oc2ccccc23)c1 | – | – | – | – | – | – | 0.95 | 0.42 | 1.22 | 0.98 | –
15 | Oc1cccc(-c2cc(-c3ccc(Cl)cc3)c3c(n2)-c2ccccc2OC3)c1 | 4570 nM | 1940 nM | 66.7% | 4.7% | 20.2% | 750 nM | – | – | – | – | –
16 | Oc1cccc(-c2cc(-c3cccc(Cl)c3)nc3c2COc2ccccc2-3)c1 | 2130 nM | 680 nM | 84% | 63.7% | 30% | 720 nM | 1.26 | 1.79 | 0.36 | inactive | inactive
17 | Oc1ccc(-c2cc(-c3ccc(Cl)cc3)nc3c2COc2ccccc2-3)cc1 | 1830 nM | 860 nM | 87.8% | 41.9% | inactive | 1720 nM | 1.32 | 1.18 | inactive | – | –
18 | Oc1cccc(-c2cc(-c3ccc(Cl)cc3)nc3c2COc2ccccc2-3)c1 | 2300 nM | 760 nM | 71.3% | 63.8% | 28.8% | 1180 nM | 1.07 | 1.8 | 0.36 | – | –
19 | Oc1ccc(-c2cc(-c3cccc(Cl)c3)nc3c2oc2ccccc23)cc1 | – | – | – | – | – | – | 1.01 | 0.77 | 1.56 | 1.29 | –
20 | Oc1ccccc1-c1cc(-c2cccc(Cl)c2)nc2c1COc1ccccc1-2 | 2230 nM | 680 nM | 75.1% | 51.9% | 4.4% | 1230 nM | 1.13 | 1.46 | 0.06 | – | –
21 | Oc1ccc(-c2cc(-c3ccccc3Cl)nc3c2oc2ccccc23)cc1 | – | – | – | – | – | – | 1.07 | 0.56 | 1.39 | 1.99 | –
22 | Oc1ccccc1-c1cc(-c2ccccc2Cl)nc2c1COc1ccccc1-2 | > 50000 nM | > 50000 nM | 79.1% | 47.3% | 4.7% | > 50000 nM | 1.19 | 1.33 | 0.06 | – | –
23 | Oc1ccc(-c2cc(-c3ccc(Cl)cc3)c3c(n2)-c2ccccc2OC3)cc1 | 1850 nM | 2080 nM | 100% | 19.9% | 38.5% | 1380 nM | – | – | – | – | 1.7%
24 | Oc1ccccc1-c1cc(-c2cccc(Cl)c2)c2c(n1)-c1ccccc1OC2 | > 50000 nM | > 50000 nM | 18.9% | – | 21.1% | > 50000 nM | – | – | – | – | –
25 | CC[C@@]1(O)C(=O)OCc2c1cc1n(c2=O)Cc2cc3ccccc3nc2-1 [CAMPTOTHECIN] | 20 nM | 130 nM | – | – | – | 490 nM | – | – | – | – | –
26 | COc1cc([C@@H]2c3cc4c(cc3[C@@H](O[C@@H]3O[C@@H]5CO[C@@H](C)O[C@H]5[C@H](O)[C@H]3O)[C@H]3COC(=O)[C@H]23)OCO4)cc(OC)c1O [ETOPOSIDE] | 2450 nM | – | – | – | – | 320 nM | – | – | – | – | –
27 | Oc1cccc(-c2cc(-c3ccccc3Cl)c3c(n2)-c2ccccc2OC3)c1 | 1520 nM | 740 nM | 91.7% | 57% | inactive | 860 nM | – | – | – | – | –
28 | Oc1ccccc1-c1cc(-c2ccccc2Cl)nc2c1oc1ccccc12 | – | – | – | – | – | – | 0.98 | 0.62 | 0.18 | – | –
